Compound activity from PubChem BioAssay.
CRFR2-BP ag = CRF-BP/CRF-R2 complex agonism; HEK293 CRF-R2/CRF-BP, calcium dye fluorescence (FLIPR); percent of saturating CRF peptide response; activation, % at 13.2 µM; 350,000 tested, 0.46% active; AID 588473;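 active = activation of at least 50%, plus an integration ratio under a set limit after plate pattern correction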
TMEM16A inh = blocks the mouse calcium-activated chloride channel TMEM16A. Q8BHY3. HEK293 TMEM16A/YFP iodide influx fluorescence, ionomycin. normalized B-score (activity score, 25-100; higher = stronger inhibition) at 10 µM. 310,000 tested, 1.2% active;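 active = ratio plate-corrected score three or more library SD toward inhibition, starting fluorescence score within five deviations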;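 also: score derived from kinetic fluorescence span divided by baseline fluorescence per well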
ANO1 activ = mouse TMEM16A channel activation, primary screen; 340,000 tested, 0.3% active; B-score at 10 µM; AID 623877; HEK293 TMEM16A/YFP-H148Q/I152L, iodide quench fluorescence; active compounds read low; Q8BHY3;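 active = fluorescence-ratio B-score plate-corrected deviation score at least 3 library SD below zero, with starting fluorescence score within 5 deviations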;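 also: channel opened by trigger with iodide after compound preincubation; score built on the fluorescence ratio of max minus min over baseline; more negative score means more quench and so TMEM16A activation or potentiation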
TAAR1 agonist = agonists of human TAAR1; Q96RJ0; CHO RD-HGA16 TAAR1, Fluo-8 calcium fluorescence; vehicle wells 0%, saturating PEA agonist 100%; activation, % at 3 µM; 360,000 tested, 0.99% active;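 active = activation above the mean activation of all test compounds in the run plus 3 SD, cut at about 38% in these data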
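Signal – calcium-sensitive Fluo-8 signal, excitation 470-495, emission 515-575 nm · System – RD-HGA16 (CHO) cells co-expressing Gα16 and hTAAR1 · Incubation – 17-24 h seeding, 75 min 37 °C dye, 30 min RT · Compound dosing – 3 µM single concentration · Repeats – no replicates (n 1)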
TAAR1 antagonist = human TAAR1 antagonism. CHO RD-HGA16 TAAR1, Fluo-8 calcium fluorescence, antagonist. inhibition, % at 3 µM. 360,000 tested, 1.5% active. AID 624466;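 active = inhibition above a per-plate cutoff, the mean inhibition of test compounds on that plate plus 3 SD, cut at about 49% in these data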
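Assay system: RD-HGA16 CHO cells with stable hTAAR1 and Gα16 / Reagent: EC80 β-phenethylamine stimulus / Doses: 3 µM, single point / Timing: dye loading 75 min at 37 °C, then 30 min room temperature / Measured by: Fluo-8 intracellular calcium dye fluorescence, real-time kinetic reads / Controls: vehicle wells and EC80 agonist wells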
CRFBP-R2 block = antagonists of CRF-binding protein/CRF-R2 receptor complex; HEK293 CRF-R2/CRF-BP, CRF-induced calcium fluorescence; inhibition, % at 11.8 µM; 350,000 tested, 0.59% active; AID 588475;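 active = inhibition of the ligand-induced calcium signal above about 50% at the single tested concentration, limit read from the data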
TAAR1 ag conf = human TAAR1 agonism, confirmed. shares compounds with TAAR1 agonist. CHO RD-HGA16 TAAR1, Fluo-8 calcium fluorescence; scaled: DMSO 0%, maximal phenethylamine 100%. activation, % at 3 µM. 2,400 tested, 82% active. AID 651783;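 active = activation above a cutoff set at the run's mean compound activation plus 3 SD, cut at about 39% in these data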
Ga16 ag counter = nonselective agonist in parental cells, TAAR1 agonist counter-screen. shares compounds with TAAR1 agonist. CHO-Ga16 parental, Fluo-8 calcium fluorescence; normalized to maximal ATP response, DMSO zero. activation, % at 3 µM. 2,400 tested, 50% active. AID 651787;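 active = activation above the run cutoff, the mean activation over all tested wells plus 3 SD, cut at about 12% in these data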
TAAR1 desensitize = TAAR1 response desensitization, agonist counter-screen | shares compounds with TAAR1 agonist | CHO RD-HGA16 hTAAR1, Fluo-8 calcium, beta-PEA response inhibition | inhibition, % at 3 µM | 2,400 tested, 46% active | AID 651951;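 active = inhibition above the run cutoff, the mean inhibition of all test compounds plus 3 SD, cut at about 49% in these data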;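 also: beta-PEA stimulus applied at its EC80; loss of beta-PEA calcium signal after compound pretreatment read as receptor desensitization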
Ga16 antag count = nonselective Ga16 antagonist in TAAR1 agonist counter-screen; inhibition, % at 3 µM; 2,400 tested, 39% active; shares compounds with TAAR1 agonist; CHO-Ga16 ATP-induced calcium, Fluo-8 fluorescence;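 active = inhibition above the plate's mean compound inhibition plus 3 SD, computed per plate, cut at about 22% in these data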
Large screens that a line does not name were inactive (follow-up assays come after a bar, where shown). Shown are actives, neighbours in structure and some others; about 3.9% of the full set was active somewhere.

CCCC(=O)NC(=S)Nc1ccc(C(C)=O)cc1	none
CCn1nc(C(=O)OCC(=O)N2CC(=O)Nc3ccccc32)c2ccccc2c1=O	none
O=C(COC(=O)c1cccs1)Nc1cccc(Cl)c1	none (no result: TMEM16A inh)
O=C1CCN2C=Nc3cccc4ccc1c2c34	TAAR1 agonist 109.5 | TAAR1 ag conf inactive | Ga16 ag counter 36.5 | TAAR1 desensitize inactive | Ga16 antag count inactive
CCn1ncc([N+](=O)[O-])c1C(=O)N1CCc2ccccc2C1	TAAR1 agonist 41.8 | TAAR1 ag conf inactive | Ga16 ag counter inactive | TAAR1 desensitize inactive | Ga16 antag count inactive
Cc1ccc2nc(C)cc(C(=O)Nc3nccs3)c2c1	none
Cc1cc([N+](=O)[O-])ccc1NCc1ccc2ccccc2c1	none
COc1ccc(/C=N/Nc2cc(C)nc3ccccc23)cc1	none
N#Cc1nc(-c2ccc(Cl)cc2)oc1NCCc1ccccn1	TAAR1 agonist 45 | TAAR1 ag conf inactive | Ga16 ag counter inactive | TAAR1 desensitize inactive | Ga16 antag count inactive
Cc1cc(=O)[nH]c(Nc2cccc(F)c2)n1	TAAR1 agonist 51.0 | TAAR1 ag conf 81.1 | Ga16 ag counter inactive | TAAR1 desensitize inactive | Ga16 antag count inactive
O=C(Cc1ccc([N+](=O)[O-])cc1)N1CCc2ccccc2C1	TAAR1 agonist 54.7 | TAAR1 ag conf 74.0 | Ga16 ag counter inactive | TAAR1 desensitize inactive | Ga16 antag count inactive
COc1cc(C(C)=O)ccc1OCC(O)CNCC(O)c1ccccc1 (stereo unspecified)	TAAR1 agonist 91.0 (no result: ANO1 activ) | TAAR1 ag conf 97.9 | Ga16 ag counter inactive | TAAR1 desensitize 73.6 | Ga16 antag count inactive
COc1ccc(S(=O)(=O)N2CCOCC2)cc1NC(=O)c1sccc1C	none (no result: TMEM16A inh)
CCCCC(CC)CNC(=O)C1C2C=CC(C2)C1C(=O)O (stereo unspecified)	TAAR1 agonist 78, TAAR1 antagonist 49 | TAAR1 ag conf 90 | Ga16 ag counter inactive | TAAR1 desensitize 51 | Ga16 antag count inactive
O=[N+]([O-])C1=CC=C2C(=NC3(CCCCC3)N2O)C1=NCCc1ccccc1	TAAR1 agonist 44.2 (no result: TMEM16A inh) | TAAR1 ag conf 78.6 | Ga16 ag counter inactive | TAAR1 desensitize 50.4 | Ga16 antag count inactive
O=C(O)C1CCCCC1C(=O)NCCCc1ccccc1 (stereo unspecified)	TAAR1 agonist 68 | TAAR1 ag conf 50 | Ga16 ag counter inactive | TAAR1 desensitize inactive | Ga16 antag count inactive
Cc1cccc(C(=O)NC(=S)NNC(=O)COc2ccc(Cl)cc2)c1	CRFR2-BP ag 59.0, TAAR1 agonist 99.5, TAAR1 antagonist 53.1 (no result: TMEM16A inh) | TAAR1 ag conf 103.7 | Ga16 ag counter 83.8 | TAAR1 desensitize 75.8 | Ga16 antag count 53.0
COc1ccc(CC(N)c2csc(NC(=O)Nc3ccccc3Cc3ccccc3)n2)cc1 (stereo unspecified)	none (no result: CRFR2-BP ag, TMEM16A inh, ANO1 activ, CRFBP-R2 block)
